Experimental data published in ChEMBL document CHEMBL1157745, “Structure-based discovery of A2A adenosine receptor ligands” (J Med Chem, 2010).
The source made the active and inactive calls. The calls are words filed in the database; no cut-off is given here.

Biological target: Cruzipain (Trypanosoma cruzi) (UniProt P25779)
Assay: Inhibition of Trypanosoma cruzi cruzain at 10 uM preincubated for 5 mins before substrate addition by spectrophotometry
Conditions: in the assay text read “spectrofluorimetry” for “spectrophotometry”
In short: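 Enzyme (0.8 nM) preincubated with compound 5 min in 100 mM sodium acetate pH 5.5, 5 mM DTT, with and without 0.1% Triton X-100; started with Z-FR-AMC (2.5 μM final, enzyme 0.4 nM final), 0.5% DMSO; fluorescence ex 355/em 460 nm over 5 min; duplicates, DMSO controls.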

Cruzipain (Trypanosoma cruzi), sequence (P25779 123-467 limits assumed): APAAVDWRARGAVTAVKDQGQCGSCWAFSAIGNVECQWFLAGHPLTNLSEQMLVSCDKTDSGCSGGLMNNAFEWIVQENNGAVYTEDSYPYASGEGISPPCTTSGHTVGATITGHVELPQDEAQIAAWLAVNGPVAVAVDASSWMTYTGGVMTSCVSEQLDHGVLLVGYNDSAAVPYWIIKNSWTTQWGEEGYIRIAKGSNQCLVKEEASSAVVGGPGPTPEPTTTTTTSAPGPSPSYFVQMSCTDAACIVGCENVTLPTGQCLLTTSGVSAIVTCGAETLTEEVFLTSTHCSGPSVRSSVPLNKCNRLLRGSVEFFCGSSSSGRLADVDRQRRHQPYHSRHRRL

| Activity | SMILES |
| --- | --- |
| inactive | Cc1cccc(O[C@H](C)C(=O)Nc2nc(-c3ccccc3)n[nH]2)c1 |
| Active | Cc1cc(C)nc(NC(=N)NCCc2c[nH]c3ccc(F)cc23)n1 |
| inactive | Cc1ccc2nc(Nc3nc(C)cc(C)n3)[nH]c2c1 |
| inactive | COc1ccc2c(c1)oc1c(-c3ccncc3)c(C#N)c(N)c(C#N)c12 |

System: not listed separately
Assay: Inhibition of beta-lactamase AmpC preincubated for 5 mins before substrate addition by spectrophotometry
Conditions: not given
In short: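 In 50 mM potassium phosphate pH 7.0, 1 nM enzyme incubated 5 min with compound at 10 μM (0.1% DMSO); CENTA added to 92 μM final; absorbance at 405 nm followed for 5 min; duplicates with DMSO controls.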

| inhibition | SMILES |
| --- | --- |
| inactive | Cc1cccc(O[C@H](C)C(=O)Nc2nc(-c3ccccc3)n[nH]2)c1 |
| inactive | Cc1cc(C)nc(NC(=N)NCCc2c[nH]c3ccc(F)cc23)n1 |

Organism: Homo sapiens
Assay: Selectivity ratio of Ki for human recombinant adenosine A1 receptor to KI for human recombinant adenosine A2A receptor
Conditions: not given

| Ratio Ki | SMILES |
| --- | --- |
| 50 | Cc1cc(C)nc(NC(=N)NCCc2c[nH]c3ccc(F)cc23)n1 |

Organism: Homo sapiens
Assay: Selectivity ratio of Ki for human recombinant adenosine A3 receptor to KI for human recombinant adenosine A2A receptor
Conditions: not given

| Ratio Ki | SMILES |
| --- | --- |
| 50 | Cc1cc(C)nc(NC(=N)NCCc2c[nH]c3ccc(F)cc23)n1 |

Biological target: T1, Adenosine receptor A1 (Homo sapiens) (UniProt P30542)
T1 sequence (whole entry): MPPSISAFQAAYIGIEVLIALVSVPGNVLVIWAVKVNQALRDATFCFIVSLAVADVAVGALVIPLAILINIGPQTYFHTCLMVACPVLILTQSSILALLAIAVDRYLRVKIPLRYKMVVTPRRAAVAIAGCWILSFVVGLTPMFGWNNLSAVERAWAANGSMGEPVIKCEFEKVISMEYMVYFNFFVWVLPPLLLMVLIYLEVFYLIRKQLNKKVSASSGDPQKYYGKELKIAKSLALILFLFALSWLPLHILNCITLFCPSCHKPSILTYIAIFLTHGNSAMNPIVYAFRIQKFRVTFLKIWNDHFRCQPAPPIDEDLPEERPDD
Assay: Displacement of [3H]R-PIA from human recombinant adenosine A1 receptor expressed in CHO cells at 20 uM after 60 mins by scintillation counting
Format: cell-based
Conditions: not given

| Activity [%] | SMILES |
| --- | --- |
| 25 | Cc1cc(C)nc(NC(=N)NCCc2c[nH]c3ccc(F)cc23)n1 |
| 6 | Cc1cccc(Nc2nc3c([nH]2)c(=O)n(C)c(=O)n3C)c1 |
| 19 | Cc1cc(C)nc(NC(=N)NCCc2c[nH]c3ccccc23)n1 |
| 5 | COc1ccc2c(CCNC(=N)Nc3nc(C)cc(C)n3)c[nH]c2c1 |
| 3 | Cc1cc(C)nc(NC(=N)NCCc2ccsc2)n1 |
| 15 | CNc1ccccc1C(=O)/N=C(\N)Nc1nc(C)c2ccccc2n1 |
| 4 | N=C(NCCc1c[nH]c2ccccc12)Nc1ncccn1 |
| 4 | COc1ccc(-c2cc(=O)[nH]c(Nc3ccccc3)n2)cc1OC |
| 10 | COc1ccc(CCNC(=N)Nc2nc(C)cc(C)n2)cc1 |
| 12 | Cc1ccc2nc(Nc3nc(C)cc(C)n3)[nH]c2c1 |
| 5 | COc1ccc2c(c1)oc1c(-c3ccncc3)c(C#N)c(N)c(C#N)c12 |

Biological target: Adenosine receptor A2a (Homo sapiens, UniProt P29274)
Assay: Displacement of [3H]CGS21680 from human recombinant adenosine A2A receptor expressed in HEK293 cells after 60 mins by scintillation counting
Format: cell-based
Conditions: not given

Adenosine receptor A2a, sequence (P29274 whole entry): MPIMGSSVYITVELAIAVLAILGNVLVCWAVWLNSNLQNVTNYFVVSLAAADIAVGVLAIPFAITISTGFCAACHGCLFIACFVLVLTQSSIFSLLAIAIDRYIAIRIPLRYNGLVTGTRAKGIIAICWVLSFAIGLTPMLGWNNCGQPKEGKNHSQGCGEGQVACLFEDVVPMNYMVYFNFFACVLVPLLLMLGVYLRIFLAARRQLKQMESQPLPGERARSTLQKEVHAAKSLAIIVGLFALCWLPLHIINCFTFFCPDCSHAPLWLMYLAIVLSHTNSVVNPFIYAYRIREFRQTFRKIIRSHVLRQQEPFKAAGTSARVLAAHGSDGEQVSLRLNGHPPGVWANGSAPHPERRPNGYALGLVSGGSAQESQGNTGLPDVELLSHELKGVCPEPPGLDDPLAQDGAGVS

| Ki [µM] | SMILES |
| --- | --- |
| 0.2 | Cc1cc(C)nc(NC(N)=NCCc2c[nH]c3ccc(F)cc23)n1 |
| 1.2 | Cc1cccc(Nc2nc3c([nH]2)c(=O)n(C)c(=O)n3C)c1 |
| 0.4 | Cc1cc(C)nc(NC(N)=NCCc2ccsc2)n1 |
| 5.9 | NC(=NCCc1c[nH]c2ccccc12)Nc1ncccn1 |
| 0.4 | Cc1cc(C)nc(NC(=N)NCCc2c[nH]c3ccccc23)n1 |
| 0.6 | COc1ccc2c(CCNC(=N)Nc3nc(C)cc(C)n3)c[nH]c2c1 |
| 8.8 | CNc1ccccc1C(=O)/N=C(\N)Nc1nc(C)c2ccccc2n1 |
| 3.6 | COc1ccc(-c2cc(=O)[nH]c(Nc3ccccc3)n2)cc1OC |
| 0.9 | COc1ccc(CCNC(=N)Nc2nc(C)cc(C)n2)cc1 |
| 1.3 | Cc1ccc2nc(Nc3nc(C)cc(C)n3)[nH]c2c1 |
| 2.7 | COc1ccc2c(c1)oc1c(-c3ccncc3)c(C#N)c(N)c(C#N)c12 |

System: not listed separately
Assay: Colloidal aggregation at 10 uM by dynamic light scattering assay
Format: physicochemical
Conditions: not given
In short: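 Compounds diluted from concentrated DMSO stocks into filtered 50 mM KPi, pH 7.0; particle formation checked by dynamic light scattering with 826.6 nm laser at 100% power, detector angle 90°.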

| Activity | SMILES |
| --- | --- |
| Active | Cc1cc(C)nc(NC(N)=NCCc2c[nH]c3ccc(F)cc23)n1 |
| Not Active | Cc1ccc2nc(Nc3nc(C)cc(C)n3)[nH]c2c1 |
| Not Active | COc1ccc2c(c1)oc1c(-c3ccncc3)c(C#N)c(N)c(C#N)c12 |
| Not Active | Cc1cccc(O[C@H](C)C(=O)Nc2nnc(-c3ccccc3)[nH]2)c1 |

Biological target: T2, Adenosine receptor A3 (Homo sapiens) (UniProt P0DMS8)
T2 sequence (whole entry): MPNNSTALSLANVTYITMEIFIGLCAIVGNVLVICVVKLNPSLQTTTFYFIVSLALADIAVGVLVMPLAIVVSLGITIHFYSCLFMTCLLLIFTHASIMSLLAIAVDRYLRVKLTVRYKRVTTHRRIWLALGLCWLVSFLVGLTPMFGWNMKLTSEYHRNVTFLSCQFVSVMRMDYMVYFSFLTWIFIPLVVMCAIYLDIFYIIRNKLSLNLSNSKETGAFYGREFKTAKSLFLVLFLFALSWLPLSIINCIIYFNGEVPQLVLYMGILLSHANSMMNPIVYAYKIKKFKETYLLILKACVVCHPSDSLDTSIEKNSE
Assay: Displacement of [125I]I-AB-MECA from human recombinant adenosine A3 receptor expressed in CHO cells at 20 uM after 60 mins by gamma counting
Conditions: not given

| Activity [%] | SMILES |
| --- | --- |
| 18 | Cc1cc(C)nc(NC(=N)NCCc2c[nH]c3ccc(F)cc23)n1 |
| 17 | Cc1cccc(Nc2nc3c([nH]2)c(=O)n(C)c(=O)n3C)c1 |
| 16 | Cc1cc(C)nc(NC(=N)NCCc2c[nH]c3ccccc23)n1 |
| 20 | COc1ccc2c(CCNC(=N)Nc3nc(C)cc(C)n3)c[nH]c2c1 |
| 21 | Cc1cc(C)nc(NC(=N)NCCc2ccsc2)n1 |
| 8 | CNc1ccccc1C(=O)/N=C(\N)Nc1nc(C)c2ccccc2n1 |
| 8 | N=C(NCCc1c[nH]c2ccccc12)Nc1ncccn1 |
| 37 | COc1ccc(-c2cc(=O)[nH]c(Nc3ccccc3)n2)cc1OC |
| 9 | COc1ccc(CCNC(=N)Nc2nc(C)cc(C)n2)cc1 |
| 15 | Cc1ccc2nc(Nc3nc(C)cc(C)n3)[nH]c2c1 |
| 28 | COc1ccc2c(c1)oc1c(-c3ccncc3)c(C#N)c(N)c(C#N)c12 |
